Assay results reported in ChEMBL document CHEMBL3627639, “Structure-activity relationships of amide-phosphonate derivatives as inhibitors of the human soluble epoxide hydrolase” (Bioorg Med Chem, 2015).
Values after ≈ are worked out from the molar mass of the structure shown.

test system: not listed separately; test: Aqueous solubility of the compound in sodium phosphate buffer at pH 7.4 at 25 +/- 1.5 degC by light scattering method; assay type: physicochemical
Summary of the method: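 Compound stock in DMSO added at varied concentrations to 0.1 M sodium phosphate pH 7.4, final DMSO:buffer 5:95 (v/v). Turbidity read as OD at 650 nm at 25 ± 1.5 °C. Signal-to-noise ≥2 counted as insoluble. Mean of three separate measurements.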

| Structure (SMILES) | solubility kinetic |
| --- | --- |
| CCOP(=O)(OCC)C(Nc1ccc(CNC(=O)CC23CC4CC(CC(C4)C2)C3)cc1)C(C)(C)C (stereo not given) | 62 µM (≈ 31.3 µg/mL) |
| CCOP(=O)(OCC)C(Nc1ccc(CNC(=O)NC23CC4CC(CC(C4)C2)C3)cc1)C(C)(C)C (stereo not given) | 78 µM (≈ 39.4 µg/mL) |
| CCOP(=O)(OCC)C(Nc1ccc(CNC(=O)Cc2ccc3ccccc3c2)cc1)C(C)(C)C (stereo not given) | 78 µM (≈ 38.7 µg/mL) |
| CCOP(=O)(OCC)C(Nc1ccc(CNC(=O)C23CC4CC(CC(C4)C2)C3)cc1)C(C)(C)C (stereo not given) | 125 µM (≈ 61.3 µg/mL) |

biological target: T1, Bifunctional epoxide hydrolase 2 (Homo sapiens, UniProt P34913); test: Inhibition of recombinant human sEH expressed in baculovirus infected insect Sf9 cells using CMNPC as substrate assessed as 6-methoxy-2-naphthadehyde level after 10 mins by fluorescence assay
T1 sequence (P34913 whole entry): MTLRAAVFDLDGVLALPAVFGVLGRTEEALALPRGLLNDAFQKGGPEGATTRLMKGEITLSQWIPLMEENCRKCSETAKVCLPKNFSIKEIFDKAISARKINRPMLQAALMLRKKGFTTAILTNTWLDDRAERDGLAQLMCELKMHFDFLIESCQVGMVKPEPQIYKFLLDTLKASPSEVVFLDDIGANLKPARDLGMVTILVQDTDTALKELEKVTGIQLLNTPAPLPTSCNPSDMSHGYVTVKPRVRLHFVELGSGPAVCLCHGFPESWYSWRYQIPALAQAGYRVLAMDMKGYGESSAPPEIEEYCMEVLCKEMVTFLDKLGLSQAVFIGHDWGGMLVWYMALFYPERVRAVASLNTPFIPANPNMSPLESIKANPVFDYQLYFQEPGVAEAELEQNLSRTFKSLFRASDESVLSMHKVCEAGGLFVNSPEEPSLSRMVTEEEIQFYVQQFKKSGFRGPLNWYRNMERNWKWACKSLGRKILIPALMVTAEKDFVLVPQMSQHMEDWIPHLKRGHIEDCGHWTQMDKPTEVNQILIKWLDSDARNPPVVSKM
Summary of the method: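 Recombinant human sEH (6xHis-tagged, expressed in Sf9 cells, tag removed with TEV protease, purified by metal affinity then anion exchange; 1 nM) preincubated with compound in DMSO for 10 min in 25 mM Bis–Tris/HCl pH 7.0 at 30 °C. CMNPC substrate added (5 µM). 6-Methoxy-2-naphthaldehyde read at ex 330/em 465 nm over 10 min. IC50 by regression of ≥5 points; mean of three runs.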

| Structure (SMILES) | IC50 |
| --- | --- |
| CCOP(=O)(OCC)C(Nc1ccc(CNC(=O)C23CC4CC(CC(C4)C2)C3)cc1)c1ccncc1 (stereo not given) | 185 nM |
| CCOP(=O)(OCC)C(Nc1ccc(CCNC(=O)C23CC4CC(CC(C4)C2)C3)cc1)C(C)(C)C (stereo not given) | 8.2 nM |
| CC(C)COP(=O)(OCC(C)C)C(Nc1ccc(CNC(=O)C23CC4CC(CC(C4)C2)C3)cc1)C(C)(C)C (stereo not given) | 16 nM |
| CC(C)OP(=O)(OC(C)C)C(Nc1ccc(CNC(=O)NC23CC4CC(CC(C4)C2)C3)cc1)C(C)(C)C (stereo not given) | 1.7 nM |
| CCOP(=O)(OCC)C(Nc1ccc(CNC(=O)CC23CC4CC(CC(C4)C2)C3)cc1)C(C)(C)C (stereo not given) | 1.9 nM |
| CC(C)COP(=O)(OCC(C)C)C(Nc1ccc(CNC(=O)NC23CC4CC(CC(C4)C2)C3)cc1)C(C)(C)C (stereo not given) | 1.8 nM |
| CC(C)(C)C(Nc1ccc(CNC(=O)C23CC4CC(CC(C4)C2)C3)cc1)P(=O)(OCc1ccccc1)OCc1ccccc1 (stereo not given) | 42 nM |
| CCOP(=O)(OCC)C(Nc1ccc(NC(=O)C23CC4CC(CC(C4)C2)C3)cc1)C(C)(C)C (stereo not given) | 37 nM |
| CCOP(=O)(OCC)C(Nc1ccc(CNC(=O)NC23CC4CC(CC(C4)C2)C3)cc1)C(C)(C)C (stereo not given) | 0.96 nM |
| CCOP(=O)(OCC)C(Nc1ccc(CNC(=O)C23CC4CC(CC(C4)C2)C3)cc1)C1CCCCC1 (stereo not given) | 46 nM |
| CCOP(=O)(OCC)C(Nc1ccc(CNC(=O)C23CC4CC(CC(C4)C2)C3)cc1)c1ccc(C(=O)OC)cc1 (stereo not given) | 230 nM |
| CCOP(=O)(OCC)C(Nc1ccc(COC(=O)C23CC4CC(CC(C4)C2)C3)cc1)C(C)(C)C (stereo not given) | > 1000 nM |
| CCCCOP(=O)(OCCCC)C(Nc1ccc(CNC(=O)C23CC4CC(CC(C4)C2)C3)cc1)C(C)(C)C (stereo not given) | 26 nM |
| CCOP(=O)(OCC)C(Nc1ccc(CNC(=O)c2ccc(OC(F)(F)F)cc2)cc1)C(C)(C)C (stereo not given) | 24 nM |
| CCOP(=O)(OCC)C(Nc1ccc(CNC(=O)Cc2ccc3ccccc3c2)cc1)C(C)(C)C (stereo not given) | 3.4 nM |
| CC(C)OP(=O)(OC(C)C)C(Nc1ccc(CNC(=O)C23CC4CC(CC(C4)C2)C3)cc1)C(C)(C)C (stereo not given) | 6.7 nM |
| CCOP(=O)(OCC)C(Nc1ccc(CNC(=O)C23CC4CC(CC(C4)C2)C3)cc1)c1ccc(C(C)(C)C)cc1 (stereo not given) | 192 nM |
| CCOP(=O)(OCC)C(Nc1ccc(CNC(=O)C23CC4CC(CC(C4)C2)C3)cc1)c1ccc2ccccc2c1 (stereo not given) | 186 nM |

| Structure (SMILES) | IC50 |
| --- | --- |
| CCOP(=O)(OCC)C(Nc1ccc(CNC(=O)C23CC4CC(CC(C4)C2)C3)cc1)C(C)(C)C (stereo not given) | 5.1 nM |
| CCOP(=O)(OCC)C(Nc1ccc(CNC(=O)c2ccc3cc(O)ccc3c2)cc1)C(C)(C)C (stereo not given) | 17 nM |
| CC(C)(C)C(Nc1ccc(CNC(=O)NC23CC4CC(CC(C4)C2)C3)cc1)P(=O)(OCC(F)(F)F)OCC(F)(F)F (stereo not given) | 3.8 nM |
| CCOP(=O)(OCC)C(Nc1ccc(CNC(=O)C23CC4CC(CC(C4)C2)C3)cc1)c1ccc(F)cc1 (stereo not given) | 120 nM |
| CCOP(=O)(OCC)C(Nc1ccc(CNC(=O)C23CC4CC(CC(C4)C2)C3)cc1)c1ccccc1 (stereo not given) | 45 nM |
| CCCCOP(=O)(OCCCC)C(Nc1ccc(CNC(=O)NC23CC4CC(CC(C4)C2)C3)cc1)C(C)(C)C (stereo not given) | 3 nM |
| CCOP(=O)(OCC)C(Nc1ccc(CNC(=O)C23CC4CC(CC(C4)C2)C3)cc1)c1ccc(C)cc1 (stereo not given) | 130 nM |
| CCOP(=O)(OCC)C(Nc1ccc(CNC(=O)C2CCc3ccccc3C2)cc1)C(C)(C)C (stereo not given) | 3 nM |
| CCOP(=O)(OCC)C(Nc1ccc(CNC(=O)C23CC4CC(CC(C4)C2)C3)cc1)c1ccc(C#N)cc1 (stereo not given) | 108 nM |
| CCOP(=O)(OCC)C(Nc1ccc(CNC(=O)C23CC4CC(CC(C4)C2)C3)cc1)C1CC1 (stereo not given) | 21 nM |
| CCOP(=O)(OCC)C(Nc1ccc(CNC(=O)C23CC4CC(CC(C4)C2)C3)cc1)C(=O)c1ccccc1 (stereo not given) | 69 nM |
| CCCC(Nc1ccc(CNC(=O)C23CC4CC(CC(C4)C2)C3)cc1)P(=O)(OCC)OCC (stereo not given) | 58 nM |
| CCOP(=O)(OCC)C(Nc1ccc(CNC(=O)C2CCCCC2)cc1)C(C)(C)C (stereo not given) | 23 nM |
| CC(C)(C)C(Nc1ccc(CNC(=O)NC23CC4CC(CC(C4)C2)C3)cc1)P(=O)(OCc1ccccc1)OCc1ccccc1 (stereo not given) | 2.6 nM |
| CCOP(=O)(OCC)C(Nc1ccc(CCC(=O)NC23CC4CC(CC(C4)C2)C3)cc1)C(C)(C)C (stereo not given) | 43 nM |
| CC(C)(C)C(Nc1ccc(CNC(=O)C23CC4CC(CC(C4)C2)C3)cc1)P(=O)(OCC(F)(F)F)OCC(F)(F)F (stereo not given) | 30 nM |
| CCOP(=O)(OCC)C(Nc1ccc(CNC(=O)C23CC4CC(CC(C4)C2)C3)cc1)c1ccc(OC)cc1 (stereo not given) | 199 nM |
| CCOP(=O)(OCC)C(CC(C)(C)C)Nc1ccc(CNC(=O)C23CC4CC(CC(C4)C2)C3)cc1 (stereo not given) | 41 nM |
